Assays:
[1] = target: 5-hydroxytryptamine receptor 1D (Homo sapiens, UniProt P28221); assay: In vitro binding affinity by radioligand binding assay using cell line expressing human 5-hydroxytryptamine 1D receptor
Summary of the method: (§1)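 Ki (nM) from radioligand binding on cell lines each expressing one human serotonin receptor subtype. Values are means of at least three determinations with SEM. ND: Ki not determined, when a 10⁻⁷ M test ligand gave <50% displacement of radioligand.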

[2] = target: T1, 5-hydroxytryptamine receptor 1F (Homo sapiens, UniProt P30939); assay: In vitro binding affinity was determined by radioligand binding assay using cell line expressing human 5-hydroxytryptamine 1F receptor; summary of the method: as §1
T1 sequence (P30939 whole entry): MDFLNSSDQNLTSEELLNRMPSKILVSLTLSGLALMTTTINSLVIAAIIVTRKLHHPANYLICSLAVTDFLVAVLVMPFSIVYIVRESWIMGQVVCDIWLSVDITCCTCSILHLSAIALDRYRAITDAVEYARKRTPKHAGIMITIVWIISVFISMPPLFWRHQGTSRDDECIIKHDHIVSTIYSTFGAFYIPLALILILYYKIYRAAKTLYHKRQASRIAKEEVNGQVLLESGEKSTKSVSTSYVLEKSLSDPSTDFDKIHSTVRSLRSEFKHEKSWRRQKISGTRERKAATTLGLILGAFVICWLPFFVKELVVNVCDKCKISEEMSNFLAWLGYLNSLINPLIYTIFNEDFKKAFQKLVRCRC

[3] = target: 5-hydroxytryptamine receptor 1B (Homo sapiens, UniProt P28222); assay: In vitro binding affinity by radioligand binding assay using cell line expressing human 5-hydroxytryptamine 1B receptor
Summary of the method: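 Ki (nM) from radioligand binding on cell lines each expressing one human serotonin receptor subtype. Values are means of at least three determinations with SEM.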

[4] = target: T1, 5-hydroxytryptamine receptor 1F; assay: In vitro effective concentration for stimulation of [35S]GTP-gamma-S, binding in mouse LM(tk-)cells expressing the human 5-hydroxytryptamine 1F receptor; type: functional
Oryctolagus cuniculus = organism: Oryctolagus cuniculus; assay: In vitro contractile response in rabbit saphenous vein; type: functional
Summary of the method: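 Rabbit saphenous vein rings. Maximal contraction is expressed as % of the contraction induced by KCl (67 mM), with the concentration giving the maximal response recorded. Means (SEM) of three to seven determinations.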

Cavia porcellus [5] = assay: In vivo efficacy in neurogenic plasma protein extravasation screen using guinea pig neurogenic PPE assay (1 ng/kg, po) at 1 hr postdose; type: functional
Summary of the method: (§2)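 Guinea pig neurogenic dural PPE screen. Single oral dose of 1 ng/kg, then unilateral trigeminal ganglion stimulation with Evan's blue-labelled plasma protein leakage. Read-out is the fluorescence ratio of stimulated to unstimulated dura at 1 h or 24 h postdose. A ratio near 1 means full efficacy; near 1.8 means ineffective.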

[6] = target: T2, 5-hydroxytryptamine receptor 1F (Homo sapiens) (UniProt P30939); assay: Maximum stimulation of [35S]GTP-gamma-S, binding expressed relative to the maximal effect of 5-hydroxytryptamine […]; type: functional
T2 sequence (whole entry): T1 sequence (P30939 whole entry)

[7] = target: T3, 5-hydroxytryptamine receptor 1A (Homo sapiens, UniProt P08908); assay: In vitro binding affinity by radioligand binding assay using cell line expressing human 5-hydroxytryptamine 1A receptor; summary of the method: as §1
T3 sequence (P08908 whole entry): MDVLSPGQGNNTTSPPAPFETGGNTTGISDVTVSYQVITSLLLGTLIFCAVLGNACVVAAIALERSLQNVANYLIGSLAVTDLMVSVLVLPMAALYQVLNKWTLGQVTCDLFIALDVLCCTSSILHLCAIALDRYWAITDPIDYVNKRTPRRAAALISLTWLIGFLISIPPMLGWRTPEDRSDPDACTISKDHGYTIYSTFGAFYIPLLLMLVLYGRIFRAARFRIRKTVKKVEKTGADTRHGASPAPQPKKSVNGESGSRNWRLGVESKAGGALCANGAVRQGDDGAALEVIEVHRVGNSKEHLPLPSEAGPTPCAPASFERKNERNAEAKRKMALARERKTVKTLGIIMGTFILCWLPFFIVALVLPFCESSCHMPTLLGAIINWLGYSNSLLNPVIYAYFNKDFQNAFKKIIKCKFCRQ

Cavia porcellus [8] = assay: In vivo efficacy in neurogenic plasma protein extravasation screen using guinea pig neurogenic PPE assay (1 ng/kg, po) at 24 hr postdose; type: functional; summary of the method: as §2

5-hydroxytryptamine receptor 1B, sequence (P28222 whole entry): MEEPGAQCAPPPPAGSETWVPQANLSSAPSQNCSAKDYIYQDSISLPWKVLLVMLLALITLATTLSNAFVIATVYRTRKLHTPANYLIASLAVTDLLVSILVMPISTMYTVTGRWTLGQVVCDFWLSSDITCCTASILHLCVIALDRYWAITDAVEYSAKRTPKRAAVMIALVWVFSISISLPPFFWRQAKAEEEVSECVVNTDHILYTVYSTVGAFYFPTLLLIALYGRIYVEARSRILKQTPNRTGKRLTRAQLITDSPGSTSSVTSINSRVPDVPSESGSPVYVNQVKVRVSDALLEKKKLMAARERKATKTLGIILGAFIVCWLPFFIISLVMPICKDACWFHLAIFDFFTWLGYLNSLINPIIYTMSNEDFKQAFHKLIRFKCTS
5-hydroxytryptamine receptor 1D, sequence (P28221 whole entry): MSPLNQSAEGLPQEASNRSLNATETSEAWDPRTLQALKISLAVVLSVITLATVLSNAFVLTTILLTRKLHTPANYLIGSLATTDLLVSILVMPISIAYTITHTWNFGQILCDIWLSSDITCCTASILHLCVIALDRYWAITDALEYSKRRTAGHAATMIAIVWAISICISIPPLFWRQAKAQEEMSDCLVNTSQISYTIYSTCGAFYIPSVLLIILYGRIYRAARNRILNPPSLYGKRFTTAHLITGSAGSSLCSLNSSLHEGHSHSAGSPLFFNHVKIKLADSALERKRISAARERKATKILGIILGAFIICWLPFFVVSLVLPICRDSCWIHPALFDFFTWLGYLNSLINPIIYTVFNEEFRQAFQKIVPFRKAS

SMILES	Ki [1] [nM]	Ki [2] [nM]	Ki [3] [nM]	EC50 [4] [nM]	Response (Oryctolagus cuniculus) [%]	Efficacy (Cavia porcellus [5])	Emax [6] [%]	Ki [7] [nM]	Efficacy (Cavia porcellus [8])
CN1CCC(c2c[nH]c3ccc(NC(=O)Nc4ccc(F)cc4)nc23)CC1	3.8	11	3.2						
CN1CCC(c2c[nH]c3ccc(NC(=O)C4CC4)nc23)CC1	1800	9.8	1700	34	2.3	1.4	77	1400	
CN1CCC(c2c[nH]c3ccc(NC(=O)c4ccccn4)nc23)CC1	820	6.3	1000	25			63	41	
CCNC(=O)Nc1ccc2[nH]cc(C3CCN(C)CC3)c2n1	40	3.8							
CN1CCC(c2c[nH]c3ccc(NC(=O)c4cccc(C#N)c4)nc23)CC1		11	590					100	
CN1CCC(c2c[nH]c3ccc(NC(=O)c4ccccc4)nc23)CC1	1000	7.3	820		0	1.1		72	1.6
CCN1CCC(c2c[nH]c3ccc(NC(=O)c4ccc(F)cc4)nc23)CC1		170							
CCN1CC=C(c2c[nH]c3ccc(NC(C)=O)nc23)CC1		21							
Cc1ccc(C(=O)Nc2ccc3[nH]cc(C4CCN(C)CC4)c3n2)cc1		12						30	
CN1CCC(c2c[nH]c3ccc(OS(C)(=O)=O)nc23)CC1	8	4.7	25						
CN1CCC(c2c[nH]c3cnc(NC(=O)c4ccc(F)cc4)nc23)CC1	1900	67	6000					200	
CN1CCC(c2c[nH]c3ccc(NC(=O)c4ccccc4[N+](=O)[O-])nc23)CC1	170	19						64	
CC(C)N1CCC(c2c[nH]c3ccc(NC(=O)c4ccc(F)cc4)nc23)CC1		30							
CC(=O)Nc1cc2c(C3CCN(C)CC3)c[nH]c2cn1	39	210						2	
Cc1cccc(C(=O)Nc2ccc3[nH]cc(C4CCN(C)CC4)c3n2)c1	490	5.8	1200					100	
CN1CCC(c2c[nH]c3ccc(NC(=O)C(C)(C)C)nc23)CC1		62							
O=C(Nc1ccc2[nH]cc(C3CCNCC3)c2n1)c1ccc(F)cc1		9.5							
CCCC(=O)Nc1ccc2[nH]cc(C3CCN(C)CC3)c2n1		6.9		13	12.4		94		
CN1CCC(c2c[nH]c3ccc(NC(=O)C4CCC4)nc23)CC1	900	8.7	380	21	17		81	2000	
Cc1ccccc1C(=O)Nc1ccc2[nH]cc(C3CCN(C)CC3)c2n1	440	12	150					106	
CCN1CC=C(c2c[nH]c3ccc(NC(=O)c4ccc(F)cc4)nc23)CC1		25							
CN1CCC(c2c[nH]c3ccc(N)nc23)CC1	420	100	800						
O=C(Nc1ccc2[nH]cc(C3CCN(CCc4ccccc4)CC3)c2n1)c1ccc(F)cc1		75							
CN1CCC(c2c[nH]c3ccc(NC(=O)C4CCCCC4)nc23)CC1		20						660	
CNC(=O)Nc1ccc2[nH]cc(C3CCN(C)CC3)c2n1	8.5	2.5	14						
CN1CCC(c2c[nH]c3ccc(NC(=O)c4ccc([N+](=O)[O-])cc4)nc23)CC1	340	7.7	270					38	
CCC(=O)Nc1ccc2[nH]cc(C3CCNCC3)c2n1		35							

SMILES	Ki [1] [nM]	Ki [2] [nM]	Ki [3] [nM]	EC50 [4] [nM]	Response (Oryctolagus cuniculus) [%]	Efficacy (Cavia porcellus [5])	Emax [6] [%]	Ki [7] [nM]	Efficacy (Cavia porcellus [8])
COc1cccc(C(=O)Nc2ccc3[nH]cc(C4CCN(C)CC4)c3n2)c1		16						98	
CN1CCC(c2c[nH]c3ccc(NC(=O)c4ccsc4)nc23)CC1	810	7.4	1000	9.4	0	1	84	400	1.6
CN1CCC(c2c[nH]c3ccc(NC(=O)c4ccoc4)nc23)CC1	1100	4.6	930	11			88	840	
CN1CCC(c2c[nH]c3ccc(NS(C)(=O)=O)nc23)CC1	380	19	610						
CN1CCC(c2c[nH]c3cnc(NC(=O)c4ccc(F)cc4)cc23)CC1	53	13	80					17	
CN1CCC(c2c[nH]c3ccc(NC(=O)c4ccco4)nc23)CC1	930	13	1100	11			82	560	
CN1CCC(c2c[nH]c3ccc(NC(=O)c4ccccc4F)nc23)CC1		19						42	
CN1CCC(c2c[nH]c3ccc(NC(=O)c4cccs4)nc23)CC1	650	7.1	390	15			61	350	
CN1CCC(c2c[nH]c3ccc(NC(=O)C4CCCC4)nc23)CC1	740	11	640					2000	
CC(=O)Nc1ncc2[nH]cc(C3CCN(C)CC3)c2n1	470	220	2900					780	
CCCN1CCC(c2c[nH]c3ccc(NC(=O)c4ccc(F)cc4)nc23)CC1		18							
CN1CCC(c2c[nH]c3ccc(NC(=O)c4ccncc4)nc23)CC1	420	8.4	330	11			97	40	
CCCCCCCC(=O)Nc1ccc2[nH]cc(C3CCN(C)CC3)c2n1	110	20	32						
CCCCCC(=O)Nc1ccc2[nH]cc(C3CCN(C)CC3)c2n1		13							
CCCCC(=O)Nc1ccc2[nH]cc(C3CCN(C)CC3)c2n1		14							
CN1CCC(c2c[nH]c3ccc(NC(=O)c4cccc([N+](=O)[O-])c4)nc23)CC1	330	42	390					130	
CN1CCC(c2c[nH]c3ccc(NC(=O)c4ccc(Cl)cc4Cl)nc23)CC1	83	4.1						5.1	
CN1CCC(c2c[nH]c3ccc(O)nc23)CC1		100							
CN1CCC(c2c[nH]c3ccc(NC(=O)c4ccc(F)cc4)cc23)CC1	430	2.1						22	
CN1CCC(c2c[nH]c3ccc(NS(=O)(=O)c4ccc(F)cc4)nc23)CC1		27							
CC(=O)Nc1ccc2[nH]cc(C3CCN(C)CC3)c2c1	150	9.7	390					68	
COc1ccc2[nH]cc(C3CCN(C)CC3)c2n1	23	23	110						
COc1ccccc1C(=O)Nc1ccc2[nH]cc(C3CCN(C)CC3)c2n1		20	750					20	
CCCCN1CCC(c2c[nH]c3ccc(NC(=O)c4ccc(F)cc4)nc23)CC1		14							
CN1CCC(c2c[nH]c3ccc(NC(=O)c4cccc(F)c4)nc23)CC1	690	11	1600					135	
CC(=O)Nc1ccc2[nH]cc(C3CCNCC3)c2n1		45							
CN1CCC(c2c[nH]c3ccc(OS(=O)(=O)c4ccc(F)cc4)nc23)CC1	30	7.5							

Source: ChEMBL document CHEMBL1145835, “Novel potent 5-HT(1F) receptor agonists: structure-activity studies of a series of substituted N-[3-(1-methyl-4-piperidinyl)-1H-pyrrolo[3,2-b]pyridin-5-yl]amides” (J Med Chem, 2003)
